Test results taken from ChEMBL document CHEMBL3232760 (Bioorg Med Chem, 2014).
Activity calls are given as the source filed them. No cut-off for these calls is given here.

Experiments:
Format in all cases: cell-based
Estrogen receptor beta [1] = biological target: T1, Estrogen receptor beta (Homo sapiens, UniProt Q92731); assay: Agonist activity at human Gal4-fused ER-beta expressed in HEK293 cells at 10 uM by luciferase reporter gene assay relative to 17beta-estradiol
Procedure, shortened: (§1)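 Agonist mode: HEK293 cells in phenol-red-free DMEM with 5% FBS, 37 °C, 5% CO2, calcium phosphate cotransfected with GAL4-responsive MH100(UAS)x4-tk-LUC reporter, ER receptor fragment plasmid and beta-galactosidase plasmid. Compound added 8 h post-transfection, cells harvested 16–20 h later. Luciferase normalized to beta-galactosidase, triplicate means.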

Estrogen receptor [2] = biological target: T2, Estrogen receptor (Homo sapiens, UniProt P03372); assay: Agonist activity at human Gal4-fused ER-alpha expressed in HEK293 cells by luciferase reporter gene assay
T2 sequence (P03372 whole entry): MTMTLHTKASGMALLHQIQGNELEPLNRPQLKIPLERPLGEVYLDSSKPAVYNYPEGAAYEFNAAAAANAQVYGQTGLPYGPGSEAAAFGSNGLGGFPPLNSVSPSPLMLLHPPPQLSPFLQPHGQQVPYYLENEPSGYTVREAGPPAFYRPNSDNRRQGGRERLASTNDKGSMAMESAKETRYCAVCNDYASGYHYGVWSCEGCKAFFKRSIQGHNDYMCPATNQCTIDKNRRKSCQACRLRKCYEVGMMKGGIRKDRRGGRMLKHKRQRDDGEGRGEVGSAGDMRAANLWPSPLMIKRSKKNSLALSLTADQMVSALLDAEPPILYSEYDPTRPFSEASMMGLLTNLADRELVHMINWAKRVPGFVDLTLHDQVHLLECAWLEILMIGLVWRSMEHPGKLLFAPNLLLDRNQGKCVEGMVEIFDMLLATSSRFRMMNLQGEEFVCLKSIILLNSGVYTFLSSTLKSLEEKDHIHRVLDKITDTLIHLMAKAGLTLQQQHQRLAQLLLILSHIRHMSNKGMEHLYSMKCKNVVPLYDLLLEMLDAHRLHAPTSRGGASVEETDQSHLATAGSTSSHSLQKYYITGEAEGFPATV
Procedure, shortened: (§2)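 GAL4-ER fusion reporter in HEK293 (phenol-red-free DMEM, 5% FBS), calcium phosphate transfection with MH100(UAS)x4-tk-LUC and beta-galactosidase control; compounds given 8 h after transfection, harvest at 16–20 h. Luciferase/beta-galactosidase ratio, triplicate means; agonism expressed as EC50 (nM).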

[3] = biological target: T3, Steryl-sulfatase (Homo sapiens) (UniProt P08842); assay: Inhibition of steroid sulfatase in human MCF7 cells assessed as conversion of [3H]E1S to [3H]E1 and [3H]E2 at 1 uM after 5 hrs by liquid scintillation counting
T3 sequence (whole entry): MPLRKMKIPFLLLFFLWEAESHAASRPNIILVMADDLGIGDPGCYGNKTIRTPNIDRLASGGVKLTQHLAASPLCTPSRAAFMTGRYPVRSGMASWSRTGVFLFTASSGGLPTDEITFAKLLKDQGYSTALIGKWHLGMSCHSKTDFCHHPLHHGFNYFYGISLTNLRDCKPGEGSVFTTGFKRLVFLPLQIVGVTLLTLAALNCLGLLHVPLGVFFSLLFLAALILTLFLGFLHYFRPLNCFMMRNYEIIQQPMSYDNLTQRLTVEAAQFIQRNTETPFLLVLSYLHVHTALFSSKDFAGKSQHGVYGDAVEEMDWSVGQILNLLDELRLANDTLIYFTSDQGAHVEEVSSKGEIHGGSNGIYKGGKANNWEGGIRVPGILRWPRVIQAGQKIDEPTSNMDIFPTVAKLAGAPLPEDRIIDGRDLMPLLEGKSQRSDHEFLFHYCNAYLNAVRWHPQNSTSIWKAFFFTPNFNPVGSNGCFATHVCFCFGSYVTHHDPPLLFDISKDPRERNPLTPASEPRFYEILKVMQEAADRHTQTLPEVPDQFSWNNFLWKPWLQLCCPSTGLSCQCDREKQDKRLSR
Procedure, shortened: (§3)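 MCF-7 homogenate (freeze–thaw five times, diluted in Tris–EDTA, centrifuged 15,000g 4 °C 15 min, supernatant adjusted to 0.2 mg/mL protein by Bradford) incubated with [3H]E1S (final 10 nM) and inhibitor at 37 °C for 5 h. Toluene extraction of [3H]E1 plus [3H]E2, liquid scintillation counting; 1 uM STX64 defined 100%; triplicate.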

[4] = biological target: T3, Steryl-sulfatase (Homo sapiens); assay: Inhibition of steroid sulfatase in human MCF7 cells assessed as conversion of [3H]E1S to [3H]E1 and [3H]E2 at 0.1 uM after 5 hrs by liquid scintillation counting; procedure, shortened: as §3
Steryl-sulfatase = biological target: T4, Steryl-sulfatase (Homo sapiens, UniProt P08842); assay: Inhibition of steroid sulfatase in human MCF7 cells assessed as conversion of [3H]E1S to [3H]E1 and [3H]E2 after 5 hrs by liquid scintillation counting; procedure, shortened: as §3
T4 sequence (P08842 whole entry): T3 sequence (whole entry)

Estrogen receptor beta [5] = biological target: T1, Estrogen receptor beta; assay: Antagonist activity at human Gal4-fused ER-beta expressed in HEK293 cells assessed as inhibition of 17beta-estradiol-induced effect at 3 uM by luciferase reporter gene assay
Procedure, shortened: (§4)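 Antagonist mode in transfected HEK293 GAL4-ER luciferase system, with cells co-treated with 0.3 nM 17beta-estradiol. Compound added 8 h post-transfection, 16–20 h treatment, luciferase normalized to beta-galactosidase, triplicate means.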

[6] = biological target: T5, Estrogen receptor (Homo sapiens) (UniProt P03372); assay: Antagonist activity at human Gal4-fused ER-alpha expressed in HEK293 cells assessed as inhibition of 17beta-estradiol-induced effect at 3 uM by luciferase reporter gene assay; procedure, shortened: as §4
T5 sequence (whole entry): T2 sequence (P03372 whole entry)

Estrogen receptor [7] = biological target: T2, Estrogen receptor; assay: Antagonist activity at human Gal4-fused ER-alpha expressed in HEK293 cells assessed as inhibition of 17beta-estradiol-induced effect by luciferase reporter gene assay
Procedure, shortened: (§5)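 With 0.3 nM 17beta-estradiol present, HEK293 cells calcium phosphate cotransfected with GAL4-responsive luciferase reporter, ER plasmid and beta-galactosidase were treated 8 h post-transfection for 16–20 h. Normalized luciferase, triplicate means; antagonism expressed as IC50 (nM).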

Estrogen receptor beta [8] = biological target: T1, Estrogen receptor beta; assay: Antagonist activity at human Gal4-fused ER-beta expressed in HEK293 cells assessed as inhibition of 17beta-estradiol-induced effect at 1 uM by luciferase reporter gene assay; procedure, shortened: as §4
[9] = biological target: T5, Estrogen receptor (Homo sapiens); assay: Agonist activity at human Gal4-fused ER-alpha expressed in HEK293 cells at 10 uM by luciferase reporter gene assay relative to 17beta-estradiol; procedure, shortened: as §1
Estrogen receptor beta [10] = biological target: T1, Estrogen receptor beta; assay: Antagonist activity at human Gal4-fused ER-beta expressed in HEK293 cells assessed as inhibition of 17beta-estradiol-induced effect by luciferase reporter gene assay; procedure, shortened: as §5
Estrogen receptor beta [11] = biological target: T1, Estrogen receptor beta; assay: Agonist activity at human Gal4-fused ER-beta expressed in HEK293 cells by luciferase reporter gene assay; procedure, shortened: as §2

T1 sequence (Q92731 whole entry, the tested form may be a part): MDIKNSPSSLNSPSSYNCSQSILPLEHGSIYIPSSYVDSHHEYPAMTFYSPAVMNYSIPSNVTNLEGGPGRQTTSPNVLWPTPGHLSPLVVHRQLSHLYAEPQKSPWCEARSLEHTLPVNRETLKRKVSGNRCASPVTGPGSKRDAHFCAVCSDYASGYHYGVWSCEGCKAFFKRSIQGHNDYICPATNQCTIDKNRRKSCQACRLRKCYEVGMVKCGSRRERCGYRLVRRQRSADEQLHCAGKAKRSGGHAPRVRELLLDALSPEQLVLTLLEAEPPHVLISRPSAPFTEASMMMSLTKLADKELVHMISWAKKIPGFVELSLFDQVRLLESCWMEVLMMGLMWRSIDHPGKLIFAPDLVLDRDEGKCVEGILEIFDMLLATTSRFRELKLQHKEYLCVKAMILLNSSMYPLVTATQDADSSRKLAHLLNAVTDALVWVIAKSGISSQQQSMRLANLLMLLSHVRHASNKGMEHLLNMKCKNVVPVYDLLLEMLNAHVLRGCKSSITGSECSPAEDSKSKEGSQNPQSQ

SMILES: NS(=O)(=O)Oc1ccc(Sc2ccc(OS(N)(=O)=O)cc2)cc1
- Activity (Estrogen receptor beta [1]): 82.8%
- EC50 (Estrogen receptor [2]): Active
- inhibition [3]: 89.7%
- inhibition [4]: 57.1%
- IC50 (Steryl-sulfatase): 88 nM
- inhibition (Estrogen receptor beta [5]): inactive

SMILES: CN(C)S(=O)(=O)Oc1ccc([Si](C)(C)c2ccc(OS(=O)(=O)N(C)C)cc2)cc1
- inhibition [3]: < 10%
- inhibition [4]: < 10%

SMILES: CCC[Si](CCC)(c1ccc(OS(N)(=O)=O)c(C)c1)c1ccc(OS(N)(=O)=O)c(C)c1
- inhibition [6]: 87.1%
- inhibition [3]: 18.7%
- inhibition [4]: < 10%
- inhibition (Estrogen receptor beta [5]): 18%

SMILES: CC[Si](CC)(c1ccc(O)cc1)c1ccc(O)cc1
- Activity (Estrogen receptor beta [1]): 11.9%
- IC50 (Estrogen receptor [7]): 115 nM
- inhibition (Estrogen receptor beta [8]): 53%
- Activity [9]: 7.1%

SMILES: CC[Si](CC)(c1ccc(OS(N)(=O)=O)cc1)c1ccc(OS(N)(=O)=O)cc1
- Activity (Estrogen receptor beta [1]): 1.1%
- inhibition [6]: 100%
- inhibition [3]: 96.4%
- inhibition [4]: 62%
- Activity [9]: inactive
- inhibition (Estrogen receptor beta [5]): 62.8%

SMILES: CC[Si](CC)(c1ccc(O)c(C)c1)c1ccc(O)c(C)c1
- IC50 (Estrogen receptor [7]): 29.7 nM
- inhibition (Estrogen receptor beta [5]): 53.5%

SMILES: CCCC(CCC)(c1ccc(O)c(C)c1)c1ccc(O)c(C)c1
- Activity (Estrogen receptor beta [1]): 6.1%
- EC50 (Estrogen receptor [2]): Not Active

SMILES: CCCC(CCC)(c1ccc(OS(N)(=O)=O)c(C)c1)c1ccc(OS(N)(=O)=O)c(C)c1
- inhibition [6]: 54.9%
- inhibition [3]: 21.1%
- inhibition [4]: < 10%
- inhibition (Estrogen receptor beta [5]): 43.9%

SMILES: C[Si](C)(c1ccc(OS(N)(=O)=O)cc1)c1ccc(OS(N)(=O)=O)cc1
- Activity (Estrogen receptor beta [1]): 16.7%
- inhibition [6]: inactive
- inhibition [3]: 81.9%
- inhibition [4]: 35.8%
- Activity [9]: 10.8%
- inhibition (Estrogen receptor beta [5]): inactive

SMILES: CC(C)(c1ccc(OS(N)(=O)=O)cc1)c1ccc(OS(N)(=O)=O)cc1
- Activity (Estrogen receptor beta [1]): inactive
- inhibition [6]: 6.63%
- inhibition [3]: < 10%
- inhibition [4]: < 10%
- Activity [9]: 9.5%
- inhibition (Estrogen receptor beta [5]): 7.79%

SMILES: CCCCC(CCCC)(c1ccc(OS(N)(=O)=O)c(C)c1)c1ccc(OS(N)(=O)=O)c(C)c1
- inhibition [6]: 42.5%
- inhibition [3]: 28%
- inhibition [4]: 10.3%
- inhibition (Estrogen receptor beta [5]): inactive

SMILES: Oc1ccc(Sc2ccc(O)cc2)cc1
- IC50 (Estrogen receptor beta [10]; hek293): Not Active
- Activity [9]: 37.8%

SMILES: CCC(CC)(c1ccc(OS(N)(=O)=O)c(C)c1)c1ccc(OS(N)(=O)=O)c(C)c1
- Activity (Estrogen receptor beta [1]): inactive
- inhibition [6]: 36.7%
- inhibition [3]: 25.4%
- inhibition [4]: < 10%
- Activity [9]: inactive
- inhibition (Estrogen receptor beta [5]): 49.3%

SMILES: CCC(CC)(c1ccc(O)cc1)c1ccc(O)cc1
- Activity (Estrogen receptor beta [1]): 9.3%
- EC50 (Estrogen receptor [2]): Not Active
- IC50 (Estrogen receptor [7]): 118 nM

SMILES: CC[Si](CC)(c1ccc(OS(N)(=O)=O)c(C)c1)c1ccc(OS(N)(=O)=O)c(C)c1
- Activity (Estrogen receptor beta [1]): inactive
- inhibition [6]: 94.8%
- inhibition [3]: 82.6%
- inhibition [4]: 22.6%
- IC50 (Steryl-sulfatase): 170 nM
- Activity [9]: inactive
- inhibition (Estrogen receptor beta [5]): 47.2%

SMILES: CCC[Si](CCC)(c1ccc(O)c(C)c1)c1ccc(O)c(C)c1
- Activity (Estrogen receptor beta [1]): 4.9%
- IC50 (Estrogen receptor [7]): 26.2 nM
- IC50 (Estrogen receptor beta [10]; read-out: IC50): 804 nM
- Activity [9]: 5.6%

SMILES: CCCC[Si](CCCC)(c1ccc(OS(N)(=O)=O)c(C)c1)c1ccc(OS(N)(=O)=O)c(C)c1
- inhibition [6]: 16.4%
- inhibition [3]: 16.4%
- inhibition [4]: < 10%
- inhibition (Estrogen receptor beta [5]): inactive

SMILES: CCC(CC)(c1ccc(OS(N)(=O)=O)cc1)c1ccc(OS(N)(=O)=O)cc1
- Activity (Estrogen receptor beta [1]): inactive
- inhibition [6]: 53.2%
- inhibition [3]: 29.9%
- inhibition [4]: 11%
- Activity [9]: inactive
- inhibition (Estrogen receptor beta [5]): 49.3%

SMILES: CCCCC(CCCC)(c1ccc(O)c(C)c1)c1ccc(O)c(C)c1
- EC50 (Estrogen receptor [2]): Not Active
- EC50 (Estrogen receptor beta [11]): Not Active

SMILES: Oc1ccc(Cc2ccc(O)cc2)cc1
- IC50 (Estrogen receptor beta [10]; hek293): Not Active
- inhibition [6]: 22.6%

SMILES: NS(=O)(=O)Oc1ccc2c3c(c(=O)oc2c1)CCCCC3
- inhibition [3]: 100%

SMILES: C[Si](C)(c1ccc(O)cc1)c1ccc(OS(N)(=O)=O)cc1
- inhibition [3]: 76.4%
- inhibition [4]: 25.2%

SMILES: CCC(CC)(c1ccc(O)c(C)c1)c1ccc(O)c(C)c1
- EC50 (Estrogen receptor [2]): Not Active
- IC50 (Estrogen receptor [7]): 3.53 nM
- EC50 (Estrogen receptor beta [11]): Not Active

SMILES: CC(C)(c1ccc(O)cc1)c1ccc(O)cc1 [BISPHENOL A]
- IC50 (Estrogen receptor beta [10]; hek293): Not Active
- inhibition [6]: 36.1%
- Activity [9]: 28.7%

SMILES: C[Si](C)(c1ccc(O)cc1)c1ccc(O)cc1
- IC50 (Estrogen receptor beta [10]; hek293): Not Active
- inhibition [6]: 50.9%
- inhibition [3]: < 10%
- inhibition [4]: < 10%
- Activity [9]: 25.3%

SMILES: NS(=O)(=O)Oc1ccc(Cc2ccc(OS(N)(=O)=O)cc2)cc1
- EC50 (Estrogen receptor [2]): Active
- inhibition [3]: 50.1%
- inhibition [4]: < 10%
- IC50 (Steryl-sulfatase): 1020 nM
- inhibition (Estrogen receptor beta [5]): 2.25%
